# Laboratory results published in article PMC5164959 (Biochemical pharmacology, 2016).
# Read-outs that look alike come from different tables or passages of the source.
# Tests used:
# DGKα [1] = molecular target: T1, DGKα (Rattus norvegicus, UniProt P51556); assay: Kinase assay with HEK 293T cell homogenate over-expressing DGKα; type: biochemical
# How it was run: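 Each reaction held 5 μg homogenate protein, 2 mM extruded PC:PS:DAG liposomes (10 mol% dioleoyl, dioctanoyl or stearoyl-arachidonoyl DAG), buffer B, 1 mM DTT, 1 mM CaCl2 and 1 mM [γ32P]-ATP, run 20 min at 30°C. Test compounds came from DMSO stocks. 32P-PA was counted, normalized to GFP lysate and to DMSO control; IC50 from log[inhibitor] versus normalized response.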
# DGKε = settings: cited from earlier work
# DGKβ [2] = molecular target: DGKβ (Rattus norvegicus, UniProt P49621); assay: Kinase assay with HEK 293T cell homogenate over-expressing DGKβ; type: biochemical; settings: 20 μM inhibitor, dioleoyl DAG liposomes
# How it was run: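 Reactions contained 5 μg homogenate, 2 mM liposomes (10 mol% dioleoyl DAG, 40 mol% PS, 50 mol% PC), buffer B, 1 mM DTT, 1 mM CaCl2 and [γ32P]-ATP, 20 min at 30°C. Test compound was added from DMSO. Organic-phase 32P was counted and expressed as percent of DMSO control after subtracting the GFP-lysate background.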
# 5-HT2C = molecular target: T2, 5-HT2C (Homo sapiens, UniProt P28335); assay: Radioligand competition binding assay; settings: read-out: Ki 5-HT2C; Cheng-Prusoff from best-fit IC50
# T2 sequence (P28335 33-458): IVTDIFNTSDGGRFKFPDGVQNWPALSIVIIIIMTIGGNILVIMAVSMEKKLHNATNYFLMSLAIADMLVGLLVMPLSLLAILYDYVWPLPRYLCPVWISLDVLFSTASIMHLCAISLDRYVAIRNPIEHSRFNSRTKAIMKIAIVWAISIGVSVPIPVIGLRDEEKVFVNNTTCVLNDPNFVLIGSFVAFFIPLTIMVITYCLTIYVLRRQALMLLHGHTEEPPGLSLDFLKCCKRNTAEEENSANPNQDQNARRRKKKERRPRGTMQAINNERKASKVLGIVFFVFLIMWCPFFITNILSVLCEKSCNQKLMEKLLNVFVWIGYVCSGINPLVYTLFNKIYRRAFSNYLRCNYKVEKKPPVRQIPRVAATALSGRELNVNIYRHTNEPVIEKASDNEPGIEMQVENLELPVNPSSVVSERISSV
# 5-HT1D = 5-HT1D (Homo sapiens, UniProt P28221); assay: Radioligand competition binding assay
# Chain of 5-HT1D (P28221 whole entry, species assumed): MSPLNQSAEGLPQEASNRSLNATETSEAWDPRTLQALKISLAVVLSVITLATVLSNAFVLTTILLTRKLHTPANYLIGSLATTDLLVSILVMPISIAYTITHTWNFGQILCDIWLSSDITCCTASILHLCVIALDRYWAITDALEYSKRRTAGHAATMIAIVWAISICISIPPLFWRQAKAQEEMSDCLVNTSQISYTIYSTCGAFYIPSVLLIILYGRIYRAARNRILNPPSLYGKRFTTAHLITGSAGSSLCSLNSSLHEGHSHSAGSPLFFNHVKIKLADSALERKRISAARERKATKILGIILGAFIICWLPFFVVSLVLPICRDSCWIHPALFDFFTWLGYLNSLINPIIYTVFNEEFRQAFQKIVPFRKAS
# How it was run: (§1)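 Run by the NIMH PDSP as radioligand competition binding assays. The primary screen used 10 μM test compound and reported mean percent inhibition of radioligand binding (n=4); above 50% counted as significant. At those receptors, IC50 values came from non-linear regression of competition binding isotherms and were converted to Ki with the Cheng-Prusoff equation.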
# DGKβ [3] = settings: 30 μM R59022; cited from earlier work
# 5-HT5A = 5-HT5A (Homo sapiens, UniProt P47898); assay: Radioligand competition binding assay
# Chain of 5-HT5A (P47898 whole entry, species assumed): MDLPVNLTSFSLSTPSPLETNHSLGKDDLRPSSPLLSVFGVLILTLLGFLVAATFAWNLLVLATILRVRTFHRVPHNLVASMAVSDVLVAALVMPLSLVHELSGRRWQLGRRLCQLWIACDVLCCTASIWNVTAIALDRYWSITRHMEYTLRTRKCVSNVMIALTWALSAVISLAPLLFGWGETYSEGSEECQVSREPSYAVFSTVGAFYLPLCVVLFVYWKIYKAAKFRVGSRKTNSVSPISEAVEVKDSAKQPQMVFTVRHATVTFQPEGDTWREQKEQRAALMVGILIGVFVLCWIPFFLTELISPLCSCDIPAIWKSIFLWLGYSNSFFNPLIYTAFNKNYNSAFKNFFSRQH
# How it was run: as §1
# 5-HT7 = 5-HT7 (Homo sapiens, UniProt P34969); assay: Radioligand competition binding assay
# Chain of 5-HT7 (P34969 whole entry, species assumed): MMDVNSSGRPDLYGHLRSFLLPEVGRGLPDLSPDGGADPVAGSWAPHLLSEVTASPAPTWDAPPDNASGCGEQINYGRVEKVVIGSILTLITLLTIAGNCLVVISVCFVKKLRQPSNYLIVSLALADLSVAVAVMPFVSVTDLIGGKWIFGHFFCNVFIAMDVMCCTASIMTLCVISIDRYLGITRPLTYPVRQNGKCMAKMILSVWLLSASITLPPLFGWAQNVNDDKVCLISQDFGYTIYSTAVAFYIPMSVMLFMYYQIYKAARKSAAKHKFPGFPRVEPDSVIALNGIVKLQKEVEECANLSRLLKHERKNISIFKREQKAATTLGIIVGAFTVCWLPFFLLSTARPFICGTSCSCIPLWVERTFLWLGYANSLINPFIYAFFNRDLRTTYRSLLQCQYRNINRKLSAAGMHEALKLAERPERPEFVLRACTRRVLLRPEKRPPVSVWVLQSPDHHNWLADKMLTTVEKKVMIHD
# How it was run: as §1
# DGKι = DGKι (Homo sapiens, UniProt O75912); assay: Kinase assay with HEK 293T cell homogenate over-expressing DGKι; type: biochemical
# Chain of DGKι (O75912 1-1065 isoform O75912-1): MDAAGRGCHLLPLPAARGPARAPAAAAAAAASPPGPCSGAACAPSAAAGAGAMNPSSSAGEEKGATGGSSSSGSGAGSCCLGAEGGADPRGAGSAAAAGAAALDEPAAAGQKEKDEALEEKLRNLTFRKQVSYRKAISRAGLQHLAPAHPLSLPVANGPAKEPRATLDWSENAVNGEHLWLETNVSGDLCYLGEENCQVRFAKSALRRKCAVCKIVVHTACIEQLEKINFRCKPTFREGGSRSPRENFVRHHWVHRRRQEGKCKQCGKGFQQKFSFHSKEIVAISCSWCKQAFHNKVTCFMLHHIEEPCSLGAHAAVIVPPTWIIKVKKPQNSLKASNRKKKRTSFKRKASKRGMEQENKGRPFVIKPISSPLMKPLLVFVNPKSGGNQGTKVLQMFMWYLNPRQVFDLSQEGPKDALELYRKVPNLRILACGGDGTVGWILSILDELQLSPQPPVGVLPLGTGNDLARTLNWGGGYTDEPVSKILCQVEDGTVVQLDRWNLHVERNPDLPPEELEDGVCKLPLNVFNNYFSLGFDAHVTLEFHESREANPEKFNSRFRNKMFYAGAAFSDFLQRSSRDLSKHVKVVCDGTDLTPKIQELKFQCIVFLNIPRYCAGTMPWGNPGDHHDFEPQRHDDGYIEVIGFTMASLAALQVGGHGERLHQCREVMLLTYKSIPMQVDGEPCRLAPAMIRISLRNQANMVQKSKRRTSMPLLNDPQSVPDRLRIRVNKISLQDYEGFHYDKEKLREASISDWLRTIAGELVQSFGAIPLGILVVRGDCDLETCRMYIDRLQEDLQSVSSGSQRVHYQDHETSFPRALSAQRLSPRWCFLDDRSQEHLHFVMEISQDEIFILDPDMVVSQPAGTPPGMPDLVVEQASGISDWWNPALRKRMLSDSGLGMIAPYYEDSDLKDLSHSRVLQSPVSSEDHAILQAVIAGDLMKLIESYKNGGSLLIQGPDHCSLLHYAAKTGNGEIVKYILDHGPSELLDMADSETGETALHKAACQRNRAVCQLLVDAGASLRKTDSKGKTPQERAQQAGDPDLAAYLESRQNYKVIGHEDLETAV
# 5-HT1A = molecular target: T3, 5-HT1A (Homo sapiens, UniProt P08908); assay: Radioligand competition binding assay
# T3 sequence (P08908 1-422): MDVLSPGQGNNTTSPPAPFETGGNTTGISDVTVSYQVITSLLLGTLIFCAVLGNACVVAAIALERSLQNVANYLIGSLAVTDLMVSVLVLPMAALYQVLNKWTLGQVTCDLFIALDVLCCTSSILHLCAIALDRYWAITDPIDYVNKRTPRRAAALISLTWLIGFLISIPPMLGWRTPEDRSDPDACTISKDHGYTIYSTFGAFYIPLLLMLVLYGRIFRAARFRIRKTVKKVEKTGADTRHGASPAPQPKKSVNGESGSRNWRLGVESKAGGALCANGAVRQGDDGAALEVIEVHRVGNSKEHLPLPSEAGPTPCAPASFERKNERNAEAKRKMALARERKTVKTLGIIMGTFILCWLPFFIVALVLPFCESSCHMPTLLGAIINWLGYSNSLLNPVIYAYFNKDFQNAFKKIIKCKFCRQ
# DGKα [4] = molecular target: T1, DGKα; assay: Kinase assay with purified DGKα and PC:DAG:PS liposomes; type: biochemical; settings: for Vmax (ATP): ATP-dependent activity; for Vmax (DAG): DAG-dependent activity; for Decrease of Vmax of purified DGKα: 0.5 mol% drug
# How it was run: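 Rat FLAG-DGKα was expressed in HeLa cells by adenovirus (72 h) and purified on FLAG M2 beads. Reactions contained buffer B (MOPS pH 7.5), 1 mM CaCl2, 1 mM DTT and 4.75 mM PC:PS:DAG liposomes (5 mol% DAG), with test compound built into the liposomes at 0.5 or 2.0 mol% or added from DMSO. Reactions with [γ32P]-ATP ran 15 min at 25°C. Km and Vmax came from Michaelis-Menten non-linear regression.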
# DGKθ [5] = molecular target: DGKθ (Homo sapiens, UniProt P52824); assay: Kinase assay with HEK 293T cell homogenate over-expressing DGKθ; type: biochemical; settings: 20 μM inhibitor, dioleoyl DAG liposomes
# How it was run: (§2)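 Reactions without CaCl2 contained 5 μg homogenate, 2 mM liposomes (10 mol% dioleoyl DAG, 40 mol% PS, 50 mol% PC), buffer B, 1 mM DTT and [γ32P]-ATP, 20 min at 30°C. Test compound was added from DMSO. Extracted 32P-lipid was counted, GFP-lysate normalized, and expressed as percent of DMSO control.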
# 5-HT3 = 5-HT3 (Homo sapiens, UniProt P46098); assay: Radioligand competition binding assay; settings: 10 μM test compound, n=4
# Chain of 5-HT3 (P46098 24-478, species assumed): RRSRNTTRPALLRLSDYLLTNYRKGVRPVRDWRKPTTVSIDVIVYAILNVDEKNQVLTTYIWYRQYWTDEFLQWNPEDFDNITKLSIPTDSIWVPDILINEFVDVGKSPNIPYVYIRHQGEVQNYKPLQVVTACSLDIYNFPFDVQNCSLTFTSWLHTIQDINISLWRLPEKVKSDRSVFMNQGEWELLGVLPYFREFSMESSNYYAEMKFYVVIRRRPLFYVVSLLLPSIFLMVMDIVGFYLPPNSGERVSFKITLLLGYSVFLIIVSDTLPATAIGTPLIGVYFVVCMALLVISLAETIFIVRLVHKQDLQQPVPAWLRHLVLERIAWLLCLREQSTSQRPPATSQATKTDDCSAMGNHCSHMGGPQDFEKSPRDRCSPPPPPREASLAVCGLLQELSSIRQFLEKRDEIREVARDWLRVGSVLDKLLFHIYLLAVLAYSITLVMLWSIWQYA
# How it was run: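 Run by the NIMH PDSP as a radioligand competition binding primary screen. Test compounds were applied at 10 μM, and the read-out was mean percent inhibition of radioligand binding (n=4).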
# DGKθ [6] = settings: cited from earlier work
# DGKδ = DGKδ (Homo sapiens, UniProt Q16760); assay: Kinase assay with HEK 293T cell homogenate over-expressing DGKδ; type: biochemical; settings: 20 μM inhibitor, dioleoyl DAG liposomes
# Chain of DGKδ (Q16760 1-1170 isoform Q16760-2): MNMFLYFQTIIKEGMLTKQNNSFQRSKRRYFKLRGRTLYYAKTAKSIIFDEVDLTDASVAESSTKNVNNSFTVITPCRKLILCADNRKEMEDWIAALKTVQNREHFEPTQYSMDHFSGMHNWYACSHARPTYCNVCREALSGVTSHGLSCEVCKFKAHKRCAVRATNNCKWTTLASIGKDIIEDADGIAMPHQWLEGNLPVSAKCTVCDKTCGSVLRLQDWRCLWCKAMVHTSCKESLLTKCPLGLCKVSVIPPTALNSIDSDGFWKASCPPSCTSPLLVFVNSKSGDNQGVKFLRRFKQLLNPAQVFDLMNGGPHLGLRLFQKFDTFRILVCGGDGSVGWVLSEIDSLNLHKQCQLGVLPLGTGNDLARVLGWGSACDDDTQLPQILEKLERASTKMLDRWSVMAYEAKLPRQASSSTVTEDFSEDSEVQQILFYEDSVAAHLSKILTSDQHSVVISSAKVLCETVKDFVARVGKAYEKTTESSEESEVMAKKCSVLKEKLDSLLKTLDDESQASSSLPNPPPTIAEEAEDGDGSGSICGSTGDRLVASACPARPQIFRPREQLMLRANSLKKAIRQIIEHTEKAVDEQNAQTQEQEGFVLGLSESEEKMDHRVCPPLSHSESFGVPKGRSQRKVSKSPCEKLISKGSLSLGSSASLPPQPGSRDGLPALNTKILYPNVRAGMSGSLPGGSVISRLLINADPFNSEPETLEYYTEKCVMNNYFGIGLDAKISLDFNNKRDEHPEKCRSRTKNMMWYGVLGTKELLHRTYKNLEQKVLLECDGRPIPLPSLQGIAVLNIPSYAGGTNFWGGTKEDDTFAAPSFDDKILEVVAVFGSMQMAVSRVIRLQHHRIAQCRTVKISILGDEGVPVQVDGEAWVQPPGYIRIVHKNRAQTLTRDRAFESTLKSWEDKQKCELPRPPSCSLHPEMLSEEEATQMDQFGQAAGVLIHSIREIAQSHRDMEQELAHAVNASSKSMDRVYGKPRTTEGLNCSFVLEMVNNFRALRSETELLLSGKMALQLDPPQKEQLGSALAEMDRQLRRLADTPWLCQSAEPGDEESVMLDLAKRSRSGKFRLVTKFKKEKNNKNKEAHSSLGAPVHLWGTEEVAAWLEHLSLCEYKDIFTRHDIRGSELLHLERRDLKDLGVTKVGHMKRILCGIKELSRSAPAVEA
# How it was run: as §2
# T1 sequence (P51556 whole entry): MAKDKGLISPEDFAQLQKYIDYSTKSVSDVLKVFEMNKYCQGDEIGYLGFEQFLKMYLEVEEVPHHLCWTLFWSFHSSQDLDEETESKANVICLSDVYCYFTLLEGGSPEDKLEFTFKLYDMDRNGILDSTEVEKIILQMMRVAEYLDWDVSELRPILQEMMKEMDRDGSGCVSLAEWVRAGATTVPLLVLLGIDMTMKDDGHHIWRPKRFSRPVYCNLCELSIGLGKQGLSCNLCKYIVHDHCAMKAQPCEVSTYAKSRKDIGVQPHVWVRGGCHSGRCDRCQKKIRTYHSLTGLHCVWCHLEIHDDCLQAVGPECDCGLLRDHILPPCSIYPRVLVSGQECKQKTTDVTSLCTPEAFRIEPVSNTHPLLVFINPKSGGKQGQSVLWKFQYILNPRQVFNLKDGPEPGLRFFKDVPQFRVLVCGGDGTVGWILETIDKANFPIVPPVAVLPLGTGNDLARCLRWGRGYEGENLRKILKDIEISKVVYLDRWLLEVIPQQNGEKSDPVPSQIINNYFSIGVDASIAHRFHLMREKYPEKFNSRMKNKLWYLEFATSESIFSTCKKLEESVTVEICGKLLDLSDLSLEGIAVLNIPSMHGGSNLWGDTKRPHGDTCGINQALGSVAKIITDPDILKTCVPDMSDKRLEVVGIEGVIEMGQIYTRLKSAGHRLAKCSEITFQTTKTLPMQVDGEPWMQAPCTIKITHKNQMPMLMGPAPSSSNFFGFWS
structure (smiles),measurement,setting,value
Cc1nc2sccn2c(=O)c1CCN1CCC(=C(c2ccccc2)c2ccc(F)cc2)CC1 [R59022],"Activity of DGKα, percent of control","DGKα [1]; 20 μM inhibitor, liposomes with dioleoyl DAG, cell homogenate",decreased by about half
same,Potency against DGKα with other DAG species,"DGKα [1]; 20 μM, liposomes containing dioctanoyl or stearoyl arachidonoyl DAG",similarly potent
same,IC50,"DGKα [1]; read-out: IC50 for DGKα, cell homogenate, 1 mM ATP, 10 mol% DAG",~25000 nM
same,Inhibition of DGKε,DGKε,reported to inhibit
same,"Activity of DGKβ, percent of control",DGKβ [2],not detectably inhibited
same,Ki,5-HT2C,0.8 nM
same,Percent Inhibition of Binding 5-HT1D,"5-HT1D; 10 μM test compound, n=4",90.4%
same,Ki,"5-HT1D; read-out: Ki 5-HT1D, Cheng-Prusoff from best-fit IC50",12.3 nM
same,Inhibition of DGKβ,DGKβ [3],did not inhibit
same,Percent Inhibition of Binding 5-HT5A,"5-HT5A; 10 μM test compound, n=4",92.0%
same,Ki,"5-HT5A; read-out: Ki 5-HT5A, Cheng-Prusoff from best-fit IC50",18 nM
same,Percent Inhibition of Binding 5-HT7,"5-HT7; 10 μM test compound, n=4",98.5%
same,Ki,"5-HT7; read-out: Ki 5-HT7, Cheng-Prusoff from best-fit IC50",14.2 nM
same,"Activity of DGKι, percent of control","DGKι; 20 μM inhibitor, dioleoyl DAG liposomes, cell homogenate",not detectably inhibited
same,IC50 for DGKι relative to IC50 for DGKα,DGKι; fold higher than IC50 for DGKα,2–3 fold
same,IC50,"DGKι; read-out: IC50 for DGKι, cell homogenate, 1 mM ATP, 10 mol% DAG",~60000 nM
same,Percent Inhibition of Binding 5-HT1A,"5-HT1A; 10 μM test compound, n=4",82.4%
same,Ki,"5-HT1A; read-out: Ki 5-HT1A, Cheng-Prusoff from best-fit IC50",410 nM
same,Vmax (ATP),"DGKα [4]; 0.5 mol% drug in liposomes, 5 mol% DAG",32 ± 1 nmol/min/mg
same,Vmax (DAG),"DGKα [4]; 0.5 mol% drug in liposomes, 1 mM ATP",22 ± 1 nmol/min/mg
same,Decrease of Vmax of purified DGKα,DGKα [4]; in the context of ATP,25%
same,Decrease of Vmax of purified DGKα,DGKα [4]; in the context of DAG,40%
same,Vmax (ATP),"DGKα [4]; 2.0 mol% drug in liposomes, 5 mol% DAG",20 ± 1 ^† nmol/min/mg
same,Vmax (DAG),"DGKα [4]; 2.0 mol% drug in liposomes, 1 mM ATP",16 ± 1.5 nmol/min/mg
same,Km,"DGKα [4]; read-out: Km^app (ATP), 0.5 mol% drug in liposomes, 5 mol% DAG",50 ± 10 µM
same,Km,"DGKα [4]; read-out: Km^app (ATP), 2.0 mol% drug in liposomes, 5 mol% DAG",30 ± 10 µM
same,Km,"DGKα [4]; read-out: Km^app (DAG), 0.5 mol% drug in liposomes, 1 mM ATP",110 ± 20 µM
same,Km,"DGKα [4]; read-out: Km^app (DAG), 2.0 mol% drug in liposomes, 1 mM ATP",100 ± 20 µM
same,"Activity of DGKθ, percent of control",DGKθ [5],not detectably inhibited
same,Percent Inhibition of Binding 5-HT3,5-HT3,10.9%
same,Inhibition of DGKθ,DGKθ [6],reported to inhibit
same,"Activity of DGKδ, percent of control",DGKδ,not detectably inhibited
